Assay results pooled from the literature.
Protocols differ between the studies behind these lines.
Target: Tyrosine-protein kinase CSK (CSK, Homo sapiens, UniProt P41240)

| SMILES | read-out | mode | technique | concentration | setting | quantity | result |
| --- | --- | --- | --- | --- | --- | --- | --- |
| Cc1ccc(NC(=O)c2ccnc(C(F)(F)F)c2)cc1-c1cc(OCCO)nc(N2CCOCC2)c1 | binding | – | competition with immobilised ligand | 1 µM | – | remaining binding | 95% |
| Cc1cc(O)c(-c2ccc([C@@H](C)CN(C)C)cc2)c2c1[nH]c(=O)c1sccc12 | enzyme activity | inhibitor | – | 0.1 µM | lysate | inhibition | 2.59% |
| COc1ccc2oc(-c3ccc4nc(N)oc4c3)c/c(=N\c3ccccc3NC(=O)CCN)c2c1 | cell-free assay | – | – | 1 µM | – | remaining signal | 119% |
| CO[C@@H]1[C@H](N(C)C(=O)c2ccccc2)C[C@H]2O[C@]1(C)n1c3ccccc3c3c4c(c5c6ccccc6n2c5c31)C(=O)NC4 | enzyme activity | inhibitor | – | 1 µM | – | inhibition | 0% |
| CN1CCN(C(=O)c2ccc(NC(=O)Nc3ccc(N(C)c4ccnc(Nc5ccc(CS(C)(=O)=O)cc5)n4)cc3)cc2)CC1 | binding | – | competition with immobilised ligand | 1 µM | – | remaining binding | 62% |
| C#Cc1cc(-c2cc(Nc3nc(N[C@@H](C)c4ccc(F)cn4)ncc3Cl)n[nH]2)ccc1C=O | enzyme activity | inhibitor | – | 0.2 µM | – | inhibition | 14% |
| CCCCC(=O)Nc1ccc(-c2ccc3ncn(CCC)c(=O)c3c2)cn1 | binding | – | competition with immobilised ligand | 0.5 µM | – | remaining binding | 94% |
| C1=C/COCc2cc(ccc2OCCN2CCCC2)Nc2nccc(n2)-c2cccc(c2)COC/1 | cell-free assay | – | – | 0.1 µM | – | remaining signal | 88% |
| CC#CC(=O)N1CCC[C@H]1c1nc(-c2ccc(C(=O)Nc3ccccn3)cc2)c2c(N)nccn12 | enzyme activity | inhibitor | – | 1 µM | – | inhibition | 32% |
